Calls of active or inactive are those of the source.
Tests used:
Rattus norvegicus [1] = test: Antianaphylactic activity against IgE-mediated rat passive cutaneous anaphylaxis (PCA) model after oral administration.; assay type: functional
Outline: (§1)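 Female Sprague-Dawley rats (~200 g) received rat anti-ovoalbumin IgE antiserum intradermally at four back sites. Drug in 2% gum arabic given po (10 mL/kg) 10 min or ip (5 mL/kg) 5 min before challenge. Blue-spot area measured at 30 min versus vehicle controls. ED50 by linear regression on at least three doses.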

Rattus norvegicus [2] = test: Antianaphylactic activity against IgE-mediated rat passive cutaneous anaphylaxis (PCA) model after intraperitoneal administration.; assay type: functional; conditions: ip; outline: as §1
Cavia porcellus [3] = species: Cavia porcellus; test: Inhibitory effect on Antigen-induced SRS-A (slow reacting substance of anaphylaxis) like material release from sensitized guinea pig lung fragments at a concentration of 10 E -4 M; assay type: functional
Outline: (§2)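 Lungs from ovoalbumin-sensitized guinea pigs were taken at 3 weeks and minced in Krebs' solution (0.1 g tissue/mL). Suspension incubated 15 min at 37 °C. Drug added, then ovoalbumin 1 μg 5 min later, for 15 min at 37 °C. SRS-A-like activity of the filtrate assayed on isolated guinea pig ileum, as % inhibition versus saline controls.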

Rattus norvegicus [4] = test: Antianaphylactic activity against IgE-mediated rat PCA model after oral administration; Not active; assay type: functional, organism-based; outline: as §1
Cavia porcellus [5] = species: Cavia porcellus; test: Inhibitory effect on Antigen-induced SRS-A (slow reacting substance of anaphylaxis) like material release from sensitized guinea pig lung fragments at a concentration of 10 E -5 M; assay type: functional; outline: as §2
Rattus norvegicus [6] = test: Antianaphylactic activity at the bronchopulmonary level against IgE-mediated rat PPA model when administered intravenously.; assay type: functional; conditions: iv
Outline: (§3)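 Rats passively sensitized iv with anti-ovoalbumin serum (1 mL/rat). Challenge was iv ovoalbumin 4 mg/kg. Bronchoconstriction measured as air overflow (Konzett-Rössler). Drug given po in 2% gum arabic (10 mL/kg) 30 min before, or iv in 10% DMSO (1 mL/kg) 15 min before. ED50 by linear regression.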

Cavia porcellus [7] = species: Cavia porcellus; test: Inhibitory effect on Antigen-induced SRS-A (slow reacting substance of anaphylaxis) like material release from sensitized guinea pig lung fragments at a concentration of 10 E -6 M; assay type: functional; outline: as §2
Rattus norvegicus [8] = test: Antianaphylactic activity at the bronchopulmonary level against IgE-mediated rat PPA model when administered orally.; assay type: functional; conditions: po; outline: as §3
Cavia porcellus [9] = test: Aantianaphylactic activity at the bronchopulmonary level against IgG-mediated APA model of guinea pig when administered intraperitoneally.; assay type: functional; conditions: ip
Outline: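 Guinea pigs (either sex, 300-400 g) sensitized by a single ip dose of ovoalbumin in liquid petrolatum (20 mg/mL). Tested 3 weeks later. Drug given ip in 2% gum arabic (5 mL/kg) 30 min before aerosol challenge with 2% ovoalbumin. Read-out is delay to severe dyspnea in seconds, with 3 min cutoff. ED50 by linear regression.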

Cavia porcellus [10] = species: Cavia porcellus; test: Inhibitory effect on Antigen-induced SRS-A (slow reacting substance of anaphylaxis) like material release from sensitized guinea pig lung fragments at a concentration of 10 E -7 M; assay type: functional; outline: as §2
Cavia porcellus [11] = species: Cavia porcellus; test: Inhibitory effect on Antigen-induced SRS-A (slow reacting substance of anaphylaxis) like material release from sensitized guinea pig lung fragments at a concentration of 10 E -8 M; assay type: functional; outline: as §2

SMILES	ED50 (Rattus norvegicus [1])	ED50 (Rattus norvegicus [2])	other results
CCOCCOC(=O)C(=O)Nc1nc(-c2cc(Br)no2)c(CC)s1	9 mg/kg	3 mg/kg	–
NCCCC[C@H](N)C(=O)O.O=C(O)C(=O)Nc1nc(-c2conc2-c2ccccc2)cs1	> 100 mg/kg	> 100 mg/kg	–
CCOCCOC(=O)C(=O)Nc1nc(-c2cc(OC)no2)cs1	11 mg/kg	3 mg/kg	–
O=C([O-])c1cc(=O)c2c(OCC(O)COc3cccc4oc(C(=O)[O-])cc(=O)c34)cccc2o1.[Na+].[Na+] [CROMOLYN SODIUM]	–	12 mg/kg	Inhibition (Cavia porcellus [3]): 46%; ED50 (Rattus norvegicus [4]): inactive; Inhibition (Cavia porcellus [5]): 38%; ED50 (Rattus norvegicus [6]): 0.82 mg/kg; Inhibition (Cavia porcellus [7]): 20%; ED50 (Rattus norvegicus [8]): > 100 mg/kg; ED50 (Cavia porcellus [9]): > 1000 mg/kg
NCCCC[C@H](N)C(=O)O.O=C(O)C(=O)Nc1nc(-c2cc(Br)no2)cs1	8 mg/kg	0.5 mg/kg	–
O=C(O)C(=O)Nc1nc(-c2cc(Br)no2)cs1	> 30 mg/kg	3 mg/kg	–
NCCO.O=C(O)C(=O)Nc1nc(-c2cc(-c3c(F)cccc3Cl)no2)cs1	> 30 mg/kg	2.4 mg/kg	–
CCOC(=O)C(=O)Nc1nc(-c2cc(C)no2)cs1	0.7 mg/kg	0.2 mg/kg	–
NCCO.O=C(O)C(=O)Nc1nc(-c2cc(-c3ccccc3)on2)cs1	2.6 mg/kg	0.23 mg/kg	–
NCCO.O=C(O)C(=O)Nc1nc(-c2cc(-c3ccccc3)no2)cs1	0.6 mg/kg	0.24 mg/kg	–
CCOCCOC(=O)C(=O)Nc1nc(-c2cc(Br)no2)cs1	> 30 mg/kg	11 mg/kg	–
CCOCCOC(=O)C(=O)Nc1nc(-c2cc(CO)on2)cs1	14 mg/kg	1.8 mg/kg	–
CCOCCOC(=O)C(=O)Nc1nc(-c2conc2C)cs1	> 100 mg/kg	> 100 mg/kg	–
CC(C)(C)OC(=O)C(=O)Nc1nc(-c2cc(-c3ccccc3)no2)cs1	7 mg/kg	9 mg/kg	–
CCOCCOC(=O)C(=O)Nc1nc(-c2cc(C)no2)cs1 [ASOBAMAST]	1.3 mg/kg	0.04 mg/kg	Inhibition (Cavia porcellus [10]): 43%; Inhibition (Cavia porcellus [5]): 52%; ED50 (Rattus norvegicus [6]): 0.09 mg/kg; Inhibition (Cavia porcellus [7]): 48%; Inhibition (Cavia porcellus [11]): 18%; ED50 (Rattus norvegicus [8]): 4.7 mg/kg; ED50 (Cavia porcellus [9]): 185 mg/kg
CCOCCOC(=O)C(=O)Nc1nc(-c2c(-c3ccccc3)noc2C)cs1	> 100 mg/kg	> 10 mg/kg	–
NCCO.O=C(O)C(=O)Nc1nc(-c2conc2-c2c(F)cccc2Cl)cs1	> 100 mg/kg	30 mg/kg	–
NCCO.O=C(O)C(=O)Nc1nc(-c2cc(CO)no2)cs1	0.7 mg/kg	0.007 mg/kg	–

SMILES	ED50 (Rattus norvegicus [1])	ED50 (Rattus norvegicus [2])	other results
CCOCCOC(=O)C(=O)Nc1nc(-c2cc(C(=O)OCC)no2)cs1	1.9 mg/kg	0.08 mg/kg	–
NCCO.O=C(O)C(=O)Nc1nc(-c2cc(CO)on2)cs1	> 30 mg/kg	> 100 mg/kg	–
CCOCCOC(=O)C(=O)Nc1nc(-c2cc(OCc3ccccc3)no2)cs1	> 100 mg/kg	3.7 mg/kg	–
CCOC(=O)C(=O)Nc1nc(-c2cc(Br)no2)cs1	> 100 mg/kg	12 mg/kg	–
COc1cc(-c2csc(NC(=O)C(=O)O)n2)on1.NCCO	8 mg/kg	1.2 mg/kg	–
NCCO.O=C(O)C(=O)Nc1nc(-c2cc(Cl)no2)cs1	> 30 mg/kg	> 30 mg/kg	–
Cc1cc(-c2csc(NC(=O)C(=O)O)n2)no1.NCCCC[C@H](N)C(=O)O	17 mg/kg	1.7 mg/kg	–
CCOCCOC(=O)C(=O)Nc1nc(-c2cc(Cl)no2)cs1	> 30 mg/kg	6 mg/kg	–
NCCO.O=C(O)C(=O)Nc1nc(-c2cc(Br)no2)cs1	> 30 mg/kg	7 mg/kg	–
O=C(Nc1nc(-c2cc(-c3c(F)cccc3Cl)no2)cs1)C(=O)OCc1ccccc1	> 30 mg/kg	> 30 mg/kg	–
CCOCCOC(=O)C(=O)Nc1nc(-c2cc(-c3ccccc3)on2)cs1	13 mg/kg	0.2 mg/kg	–
Cc1cc(-c2csc(NC(=O)C(=O)O)n2)on1.NCCCC[C@H](N)C(=O)O	6 mg/kg	0.3 mg/kg	–
CCOCCOC(=O)C(=O)Nc1nc(-c2cc(COC)no2)cs1	0.7 mg/kg	2.4 mg/kg	–
CCOCCOC(=O)C(=O)Nc1nc(-c2cc(-c3c(F)cccc3Cl)no2)cs1	> 30 mg/kg	1.1 mg/kg	–
COCCOC(=O)C(=O)Nc1nc(-c2cc(Br)no2)cs1	> 100 mg/kg	7 mg/kg	–
CCOCCOC(=O)C(=O)Nc1nc(-c2cc(C)on2)cs1	2 mg/kg	1.3 mg/kg	–
CCOCCOC(=O)C(=O)Nc1nc(-c2c(-c3c(F)cccc3Cl)noc2C)cs1	> 30 mg/kg	> 10 mg/kg	–
NCCCC[C@H](N)C(=O)O.O=C(O)C(=O)Nc1nc(-c2cc(-c3ccccc3)no2)cs1	2.4 mg/kg	0.24 mg/kg	–
